# Test results as given in ChEMBL document CHEMBL4052819 (2017).
# Activity calls are given as the source filed them. No cut-off for these calls is given here. Non-standard residues stand in square brackets, D forms with d. Residues, ends and D or L forms follow the SMILES beside them. *: point of attachment. Octanoyl = CCCCCCCC(=O)*; Dab = NCC[C@H](N)C(=O)O
# Columns and labels:
# [1] = test system: Pseudomonas aeruginosa; test: Bactericidal activity against Pseudomonas aeruginosa ATCC 27853 after 60 mins in presence of LPS; type: functional
# Outline: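 P. aeruginosa at ~10^6 CFU/mL in TSB with E. coli O111:B4 LPS (final 10, 25, 50 or 100 μg/mL), then compound at final 16 μg/mL. Incubated 37 °C, 200 rpm, 60 min; survivors counted on TSA. Three independent experiments, one replicate each.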
# [2] = test system: Escherichia coli; test: Antibacterial activity against Escherichia coli ATCC 25922 in presence of 100% serum measured immediately post compound addition in serum by broth microdilution method; type: functional
# Outline: (§1)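 Serum stability: compound added to 100% human serum at final 64 μg/mL, held at 37 °C, sampled at 0, 6, 12 and 24 h. […] Residual activity compared with untreated control.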
# [3] = test system: Staphylococcus aureus; test: Antibacterial activity against Staphylococcus aureus ATCC 29213 after 18 to 20 hrs by broth microdilution method; type: functional
# Outline: (§2)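 Broth microdilution in tryptic soy broth: 2-fold dilutions mixed 1:1 with ~1.5 × 10^5 CFU/mL inoculum, final 0.5–32 μg/mL; 37 °C, 18–20 h. MIC taken as lowest concentration giving no visible growth. At least three independent experiments, one replicate each.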
# [4] = test system: Staphylococcus aureus; test: Bactericidal activity against Staphylococcus aureus ATCC 29213; type: functional; conditions: read-out: MBC99.9
# Outline: (§3)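 MBC from MIC plates at end point: 50 μL from each well with no visible growth plated on tryptic soy agar and counted. MBC taken as lowest concentration giving ≥99.9% fall in viable count relative to initial inoculum. Three independent experiments, one replicate each.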
# [5] = test system: Pseudomonas aeruginosa; test: Bactericidal activity against Pseudomonas aeruginosa ATCC 27853; type: functional; conditions: read-out: MBC99.9; outline: as §3
# [6] = test system: Enterococcus faecium; test: Bactericidal activity against Enterococcus faecium ATCC 19434; type: functional; conditions: read-out: MBC99.9; outline: as §3
# [7] = test system: Escherichia coli; test: Antibacterial activity against Escherichia coli ATCC 25922 in presence of 100% serum after 24 hrs by broth microdilution method; type: functional; conditions: ATCC 25922, 24 h; outline: as §1
# [8] = test system: Escherichia coli; test: Antibacterial activity against Escherichia coli ATCC 25922 after 18 to 20 hrs in presence of 95% serum by broth microdilution method; type: functional
# Outline: (§4)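 Same microdilution with human serum as medium: compound 2-fold diluted in 100% serum, mixed 1:1 with 90% serum holding ~1.5 × 10^5 CFU/mL, giving 95% serum and final 0.5–64 μg/mL. MIC read as no visible growth after incubation as for the broth test.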
# [9] = test system: Escherichia coli; test: Antibacterial activity against Escherichia coli ATCC 25922 in presence of 100% serum after 12 hrs by broth microdilution method; type: functional; conditions: ATCC 25922, 12 h; outline: as §1
# [10] = test system: Escherichia coli; test: Bactericidal activity against Escherichia coli ATCC 25922; type: functional; conditions: read-out: MBC99.9; outline: as §3
# [11] = test system: Acinetobacter baumannii; test: Bactericidal activity against Acinetobacter baumannii ATCC 19606; type: functional; conditions: ATCC 19606 = CIP 70.34 = JCM 6841, read-out: MBC99.9; outline: as §3
# [12] = test system: Staphylococcus aureus; test: Antibacterial activity against Staphylococcus aureus ATCC 29213 after 18 to 20 hrs in presence of 95% serum by broth microdilution method; type: functional; outline: as §4
# [13] = test system: Acinetobacter baumannii; test: Antibacterial activity against Acinetobacter baumannii ATCC 19606 after 18 to 20 hrs by broth microdilution method; type: functional; conditions: ATCC 19606 = CIP 70.34 = JCM 6841
# [14] = test system: Escherichia coli; test: Antibacterial activity against Escherichia coli ATCC 25922 in presence of 100% serum after 6 hrs by broth microdilution method; type: functional; conditions: ATCC 25922, 6 h; outline: as §1
# [15] = test system: Escherichia coli; test: Antibacterial activity against Escherichia coli ATCC 25922 after 18 to 20 hrs by broth microdilution method; type: functional; outline: as §2
# [16] = test system: Pseudomonas aeruginosa; test: Antibacterial activity against Pseudomonas aeruginosa ATCC 27853 after 18 to 20 hrs by broth microdilution method; type: functional; outline: as §2
# [17] = test system: Klebsiella pneumoniae; test: Bactericidal activity against Klebsiella pneumoniae ATCC 13883; type: functional; conditions: read-out: MBC99.9; outline: as §3
# [18] = test system: Staphylococcus aureus; test: Antibacterial activity against methicillin-resistant Staphylococcus aureus ATCC 43300 after 18 to 20 hrs by broth microdilution method; type: functional
# Outline: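 Broth microdilution in tryptic soy broth: 2-fold dilutions mixed 1:1 with ~1.5 × 10^5 CFU/mL bacterial suspension in TSB, final 0.5–32 μg/mL, 37 °C for 18–20 h. MIC = lowest concentration with no visible growth. At least three independent experiments, one replicate each.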
# [19] = test system: Staphylococcus aureus; test: Bactericidal activity against methicillin-resistant Staphylococcus aureus ATCC 43300; type: functional; conditions: read-out: MBC99.9
# Outline: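 MBC taken at the end of the MIC test: 50 μL from each well without visible growth plated on tryptic soy agar. MBC = lowest concentration giving ≥99.9% reduction in viable cells relative to the initial inoculum. Three independent experiments, one replicate each.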
# [20] = test system: Klebsiella pneumoniae; test: Antibacterial activity against Klebsiella pneumoniae ATCC 13883 after 18 to 20 hrs by broth microdilution method; type: functional
# [21] = test system: Enterococcus faecium; test: Antibacterial activity against Enterococcus faecium ATCC 19434 after 18 to 20 hrs by broth microdilution method; type: functional; outline: as §2
# [22] = test system: Acinetobacter baumannii; test: Potentiation of vancomycin-mediated antibacterial activity against Acinetobacter baumannii ATCC 19606 assessed as decrease in vancomycin MIC at 4 ug/ml by checkerboard method relative to control; type: functional, ATCC 19606 = CIP 70.34 = JCM 6841
# [23] = test system: Klebsiella pneumoniae; test: Potentiation of rifampicin-mediated antibacterial activity against Klebsiella pneumoniae ATCC 13883 assessed as rifampicin MIC at 2 ug/ml by checkerboard method (reference value: 16 ug/ml); type: functional
# [24] = test system: Klebsiella pneumoniae; test: Potentiation of erythromycin-mediated antibacterial activity against Klebsiella pneumoniae ATCC 13883 assessed as decrease in erythromycin MIC at 4 ug/ml by checkerboard method relative to control; type: functional
# [25] = test system: Klebsiella pneumoniae; test: Potentiation of rifampicin-mediated antibacterial activity against Klebsiella pneumoniae ATCC 13883 assessed as decrease in rifampicin MIC at 2 ug/ml by checkerboard method relative to control; type: functional
# [26] = test system: Klebsiella pneumoniae; test: Potentiation of vancomycin-mediated antibacterial activity against Klebsiella pneumoniae ATCC 13883 assessed as decrease in vancomycin MIC at 4 ug/ml by checkerboard method relative to control; type: functional
# [27] = test system: Acinetobacter baumannii; test: Potentiation of rifampicin-mediated antibacterial activity against Acinetobacter baumannii ATCC 19606 assessed as rifampicin MIC at 2 ug/ml by checkerboard method (reference value: 16 ug/ml); type: functional; conditions: ATCC 19606 = CIP 70.34 = JCM 6841
# [28] = test system: Acinetobacter baumannii; test: Potentiation of clarithromycin-mediated antibacterial activity against Acinetobacter baumannii ATCC 19606 assessed as decrease in clarithromycin MIC at 4 ug/ml by checkerboard method relative to control; type: functional, ATCC 19606 = CIP 70.34 = JCM 6841
# [29] = test system: Klebsiella pneumoniae; test: Potentiation of clarithromycin-mediated antibacterial activity against Klebsiella pneumoniae ATCC 13883 assessed as decrease in clarithromycin MIC at 4 ug/ml by checkerboard method relative to control; type: functional
# [30] = test system: Acinetobacter baumannii; test: Potentiation of erythromycin-mediated antibacterial activity against Acinetobacter baumannii ATCC 19606 assessed as decrease in erythromycin MIC at 4 ug/ml by checkerboard method relative to control; type: functional, ATCC 19606 = CIP 70.34 = JCM 6841
# [31] = test system: Klebsiella pneumoniae; test: Potentiation of ampicillin-mediated antibacterial activity against Klebsiella pneumoniae ATCC 13883 assessed as decrease in ampicillin MIC at 4 ug/ml by checkerboard method relative to control; type: functional
# [32] = test system: Acinetobacter baumannii; test: Potentiation of rifampicin-mediated antibacterial activity against Acinetobacter baumannii ATCC 19606 assessed as decrease in rifampicin MIC at 4 ug/ml by checkerboard method relative to control; type: functional, ATCC 19606 = CIP 70.34 = JCM 6841
# [33] = test system: Acinetobacter baumannii; test: Potentiation of ampicillin-mediated antibacterial activity against Acinetobacter baumannii ATCC 19606 assessed as decrease in ampicillin MIC at 4 ug/ml by checkerboard method relative to control; type: functional, ATCC 19606 = CIP 70.34 = JCM 6841
Compound,Activity [1],MIC [2],MIC [3],MBC [5],MIC [7],MIC [8],MIC [9],MIC [12],MIC [13],MIC [14],MIC [15],MIC [16],MIC [18],MIC [20],MIC [21],other results
CCCCCCCC(=O)N[C@@H](CCN)C(=O)N[C@H](C(=O)N[C@@H](CCN)C(=O)N[C@H](Cc1ccccc1)C(=O)N[C@@H](CC(C)C)C(=O)N[C@@H](CCN)C(=O)N[C@@H](C(=O)N[C@@H](CC(C)C)C(=O)N[C@@H](CO)C(N)=O)C(C)C)[C@@H](C)CC (Octanoyl-[Dab]I[Dab][dF]L[Dab][dV]LS-NH2),inactive,8 µg/mL,8 to 16 µg/mL,8 to 16 µg/mL,8 µg/mL,8 µg/mL,8 µg/mL,16 to 32 µg/mL,16 µg/mL,8 µg/mL,2 to 4 µg/mL,2 µg/mL,8 to 16 µg/mL,8 to 16 µg/mL,16 µg/mL,MBC [4]: 16 µg/mL; MBC [6]: 16 to 32 µg/mL; MBC [10]: 16 µg/mL; MBC [11]: 16 to 32 µg/mL; MBC [17]: 8 to 16 µg/mL; MBC [19]: 8 to 32 µg/mL
CCCCCCCC(=O)N[C@@H](CCN)C(=O)N[C@H](C(=O)N[C@@H](CCN)C(=O)N[C@H](Cc1ccccc1)C(=O)N[C@@H](CC(C)C)C(=O)N[C@@H](CCN)C(=O)N[C@@H](C(=O)N[C@@H](CC(C)C)C(=O)N[C@@H](CCN)C(N)=O)C(C)C)[C@@H](C)CC (Octanoyl-[Dab]I[Dab][dF]L[Dab][dV]L[Dab]-NH2),inactive,1 to 2 µg/mL,> 32 µg/mL,16 µg/mL,2 µg/mL,2 to 4 µg/mL,1 to 2 µg/mL,16 µg/mL,≥ 32 µg/mL,2 µg/mL,4 to 16 µg/mL,2 to 4 µg/mL,32 µg/mL,> 32 µg/mL,32 µg/mL,fold change (FC) [22]: 64 - 128; MIC [23]: 0.0019 to 0.0039 µg/mL; fold change (FC) [24]: 512; fold change (FC) [25]: >=8192; fold change (FC) [26]: 2; MIC [27]: 0.0019 µg/mL; fold change (FC) [28]: 4096 - 8192; fold change (FC) [29]: 2048; fold change (FC) [30]: 128 - 256; fold change (FC) [31]: 1; fold change (FC) [32]: 8192; fold change (FC) [33]: 16 - 32
